{"data": "Measurements gathered from unrelated publications", "target": "Calcium/calmodulin-dependent protein kinase type 1 (CAMK1, Homo sapiens, UniProt Q14012)", "note": "Lines come from different studies, so protocols differ."}
{"SMILES": "COc1ncc2cc3ccccc3nc2c1C#N", "assay": "cell-free assay, competition with immobilised ligand", "setting": "5 µM", "remaining binding": "100%"}
{"SMILES": "C=CC(=O)N1CCC(C(=O)NCC(=O)N2CCN(c3nc(-c4cnc(N)nc4C(F)F)nc(N4CCOCC4)n3)CC2)CC1", "assay": "binding, competition with immobilised ligand", "setting": "1 µM", "remaining binding": "86%"}
{"SMILES": "CN(CCCC(F)(F)F)c1nccc(-c2cnn3ncccc23)n1", "assay": "binding", "setting": "1 µM", "remaining binding": "76%"}
{"SMILES": "C[C@@H](c1cccc(C#N)c1)n1cc(Cl)cc(C(N)=O)c1=N", "assay": "cell-free assay, competition with immobilised ligand", "setting": "1 µM", "remaining binding": "100%"}
{"SMILES": "C[C@@H]1CCN(c2nccc(-c3cnn4ncccc34)n2)C1", "assay": "binding", "setting": "1 µM", "remaining binding": "87%"}
{"SMILES": "CNC(=O)[C@@H]1CC[C@@H](n2c(-c3ccc4cnccc4c3)nc3ccc(C(=O)NCc4cccc(C(N)=O)c4)cc32)C1", "assay": "binding, competition with immobilised ligand", "setting": "1 µM", "remaining binding": "99%"}
{"SMILES": "CC1=C(C#N)C(c2ccc3c(c2)c(NC(=O)c2ccccc2C)nn3C)C(C#N)=C(C)N1", "assay": "cell-free assay, competition with immobilised ligand", "setting": "1 µM", "remaining binding": "98%"}
{"SMILES": "Cc1cnc(Nc2ccc(C(=O)N3CCC(N4CCCC4)CC3)cc2)nc1-c1cc2ccccc2s1", "assay": "binding, competition with immobilised ligand", "setting": "1 µM", "remaining binding": "30%"}
{"SMILES": "CN(C)c1nccc(-c2cnc3ncccn23)n1", "assay": "binding", "setting": "1 µM", "remaining binding": "68%"}
{"SMILES": "COc1cnc(Nc2cccc(S(N)(=O)=O)c2)nc1N1CCN(c2ccccc2)CC1", "assay": "binding, competition with immobilised ligand", "setting": "1 µM", "remaining binding": "100%"}
{"SMILES": "N[C@H]1CCN(c2nccc(-c3cnn4ncccc34)n2)C1", "assay": "binding", "setting": "1 µM", "remaining binding": "88%"}
{"SMILES": "O=C(Nc1c[nH]nc1C(=O)NC1CCNCC1)c1cc(F)cc(F)c1", "assay": "binding, competition with immobilised ligand", "setting": "1 µM", "remaining binding": "74%"}
{"SMILES": "O=C(c1ccc(Nc2ncc(Cl)c(-c3ccc(Cl)s3)n2)cc1)N1CCC(N2CCCC2)CC1", "assay": "binding, competition with immobilised ligand", "setting": "1 µM", "remaining binding": "54%"}
{"SMILES": "Cn1cc(Cl)c2c(Oc3c(F)cc(Nc4cc(Cl)nc(N)n4)cc3F)ccnc21", "assay": "cell-free assay, competition with immobilised ligand", "setting": "0.1 µM", "remaining binding": "100%"}
{"SMILES": "CN(c1nccc(-c2cnn3ncccc23)n1)C1CC1", "assay": "binding", "setting": "1 µM", "remaining binding": "82%"}
{"SMILES": "COc1ccc2c(c1)O[C@H](c1ccc(OC)c(OC)c1)C[C@@H]2NC(=O)C1(c2ccc3c(c2)OC(F)(F)O3)CC1", "assay": "cell-free assay, competition with immobilised ligand", "setting": "1 µM", "remaining binding": "100%"}
{"SMILES": "CCN1CCN(Cc2ccc(C(=O)Nc3ccc(C)c(Oc4ccc5c(c4)CC(=O)N5)c3)cc2C(F)(F)F)CC1", "assay": "binding, competition with immobilised ligand", "setting": "1 µM", "remaining binding": "100%"}
{"SMILES": "O=C(NC[C@@H]1[C@H]2CN(C(=O)OCc3cc(C(F)(F)F)cc(C(F)(F)F)c3)C[C@@H]12)c1ccc2[nH]nnc2c1", "assay": "cell-free assay, competition with immobilised ligand", "setting": "1 µM", "remaining binding": "77%"}
{"SMILES": "CC1CCCN1c1nccc(-c2cnn3ncccc23)n1 (stereo not drawn)", "assay": "binding", "setting": "1 µM", "remaining binding": "98%"}
{"SMILES": "C[C@H](c1ccc(F)cc1)N(Cc1cccc(C(=O)O)c1)C(=O)c1cnc2ccccc2c1", "assay": "cell-free assay, competition with immobilised ligand", "setting": "1 µM", "remaining binding": "100%"}
{"SMILES": "O=C(NCCCN1CCOCC1)c1ccc(Nc2nccc(-c3cc4ccccc4s3)n2)cc1", "assay": "binding, competition with immobilised ligand", "setting": "1 µM", "remaining binding": "75%"}
